Test results as given in ChEMBL document CHEMBL4680165, “β-Lactams with antiproliferative and antiapoptotic activity in breast and chemoresistant colon cancer cells” (Eur J Med Chem, 2020).

Tests used:
DU-145 = assay: Antiproliferative activity against human DU-145 cells assessed as cell growth inhibition; type: functional
Procedure, shortened: (§1)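 NCI 60 cell line screen. Five concentrations (100, 10, 1, 0.1 and 0.01 µM) with 48 h drug exposure. GI50 is the molar concentration giving 50% growth inhibition; TGI and LC50 were also derived.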

HCC 2998 = assay: Antiproliferative activity against human HCC-2998 cells assessed as cell growth inhibition; type: functional; procedure, shortened: as §1
MCF7 [1] = assay: Antiproliferative activity against human MCF7 cells assessed as cell growth inhibition; type: functional; procedure, shortened: as §1
A498 = assay: Antiproliferative activity against human A498 cells assessed as cell growth inhibition; type: functional; procedure, shortened: as §1
EKVX = assay: Antiproliferative activity against human EKVX cells assessed as cell growth inhibition; type: functional; procedure, shortened: as §1
HT-29 [2] = assay: Antiproliferative activity against human HT-29 cells assessed as reduction in cell viability after 72 hrs by alamar blue assay; type: functional, cell-based; settings: HT-29, 72 h
Procedure, shortened: (§2)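 Cells seeded at 5 x 10^3/well (MCF-7) or 1 x 10^4/well (HT-29, HEK-293T) and treated after 24 h with serial dilutions (0.001-100 µM) in 1% v/v ethanol vehicle. Alamar Blue 10% v/v added at 72 h, then 3-5 h at 37 °C in the dark; fluorescence ex 530/em 590 nm. Viability relative to vehicle; IC50 from dose-response curves; mean of three experiments in triplicate.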

NCI/ADR-RES = assay: Antiproliferative activity against human NCI/ADR-RES cells assessed as cell growth inhibition; type: functional; procedure, shortened: as §1
LOX IMVI = assay: Antiproliferative activity against human LOX IMVI cells assessed as cell growth inhibition; type: functional; procedure, shortened: as §1
NCI-H23 = assay: Antiproliferative activity against human NCI-H23 cells assessed as cell growth inhibition; type: functional; procedure, shortened: as §1
CAKI-1 = assay: Antiproliferative activity against human […] cells assessed as cell growth inhibition; type: functional; procedure, shortened: as §1
CCRF-CEM = assay: Antiproliferative activity against human CCRF-CEM cells assessed as cell growth inhibition; type: functional; procedure, shortened: as §1
HOP-62 = assay: Antiproliferative activity against human HOP-62 cells assessed as cell growth inhibition; type: functional; procedure, shortened: as §1
NCI-H460 = assay: Antiproliferative activity against human NCI-H460 cells assessed as cell growth inhibition; type: functional; procedure, shortened: as §1
UO-31 = assay: Antiproliferative activity against human UO-31 cells assessed as cell growth inhibition; type: functional
Procedure, shortened: (§3)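 NCI60 cell line screen: cells exposed for 48 h to five concentrations (100, 10, 1, 0.1 and 0.01 µM). GI50 is the molar concentration giving 50% growth inhibition; TGI and LC50 were also determined.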

IGROV-1 = assay: Antiproliferative activity against human IGROV-1 cells assessed as cell growth inhibition; type: functional; procedure, shortened: as §1
HCT-116 = assay: Antiproliferative activity against human HCT-116 cells assessed as cell growth inhibition; type: functional; procedure, shortened: as §1
SR = assay: Antiproliferative activity against human SR cells assessed as cell growth inhibition; type: functional; procedure, shortened: as §3
HT-29 [3] = assay: Antiproliferative activity against human HT-29 cells assessed as cell growth inhibition; type: functional; procedure, shortened: as §1
SK-MEL-5 = assay: Antiproliferative activity against human SK-MEL-5 cells assessed as cell growth inhibition; type: functional; procedure, shortened: as §3
KM12 = assay: Antiproliferative activity against human KM12 cells assessed as cell growth inhibition; type: functional; procedure, shortened: as §1
OVCAR-5 = assay: Antiproliferative activity against human OVCAR-5 cells assessed as cell growth inhibition; type: functional; procedure, shortened: as §1
HOP-92 = assay: Antiproliferative activity against human HOP-92 cells assessed as cell growth inhibition; type: functional; procedure, shortened: as §1
NCI-H226 = assay: Antiproliferative activity against human NCI-H226 cells assessed as cell growth inhibition; type: functional; procedure, shortened: as §1
SF-539 = assay: Antiproliferative activity against human SF539 cells assessed as cell growth inhibition; type: functional; procedure, shortened: as §3
SNB-75 = assay: Antiproliferative activity against human SNB-75 cells assessed as cell growth inhibition; type: functional; procedure, shortened: as §3
SK-MEL-28 = assay: Antiproliferative activity against human SK-MEL-28 cells assessed as cell growth inhibition; type: functional; procedure, shortened: as §3
ACHN = assay: Antiproliferative activity against human ACHN cells assessed as cell growth inhibition; type: functional; procedure, shortened: as §1
OVCAR-4 = assay: Antiproliferative activity against human OVCAR-4 cells assessed as cell growth inhibition; type: functional; procedure, shortened: as §1
SNB-19 = assay: Antiproliferative activity against human SNB-19 cells assessed as cell growth inhibition; type: functional; procedure, shortened: as §3
MDA-MB-435 = assay: Antiproliferative activity against human MDA-MB-435 cells assessed as cell growth inhibition; type: functional; procedure, shortened: as §1
[4] = test system: UDP-glucuronosyltransferases (UGTs); assay: Metabolic stability in human liver microsomes assessed as UGT-mediated N-glucuronidation by measuring half life at 3 uM measured up to 45 mins by LC-MS/MS analysis; type: ADME; settings: microsomes, 0.75 h, 3 µM
Procedure, shortened: (§4)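 Pooled human liver microsomes (0.5 mg/mL protein final) with alamethicin (25 µg/mg) in 0.1 M phosphate pH 7.4, compound 3 µM final (0.25% DMSO), preincubated 37 °C. Reaction started with UDPGA (1 mM final). Sampled at 0, 5, 15, 30, 45 min into methanol, analysed by LC-MS/MS. Minus-UDPGA control run 45 min. Single incubations; t½ and CLint taken from the elimination rate constant.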

BT-549 = assay: Antiproliferative activity against human BT-549 cells assessed as cell growth inhibition; type: functional; procedure, shortened: as §1
[5] = test system: UDP-glucuronosyltransferases (UGTs); assay: Metabolic stability in human liver microsomes assessed as UGT-mediated N-glucuronidation by measuring intrinsic clearance at 3 uM measured up to 45 mins by LC-MS/MS analysis; type: ADME; settings: microsomes, 0.75 h, 3 µM; procedure, shortened: as §4
OVCAR-3 = assay: Antiproliferative activity against human OVCAR-3 cells assessed as cell growth inhibition; type: functional; procedure, shortened: as §1
K562 = assay: Antiproliferative activity against human K-562 cells assessed as cell growth inhibition; type: functional; procedure, shortened: as §1
T47D = assay: Antiproliferative activity against human T47D cells assessed as cell growth inhibition; type: functional; procedure, shortened: as §3
[6] = Selectivity index, ratio of IC50 for human MCF7 cells to IC50 for human HT-29 cells assessed as reduction in cell viability after 72 hrs by alamar blue assay; type: functional
HL-60 = assay: Antiproliferative activity against human HL60 cells assessed as cell growth inhibition; type: functional; procedure, shortened: as §1
786-0 = assay: Antiproliferative activity against human 786-0 cells assessed as cell growth inhibition; type: functional; procedure, shortened: as §1
SW-620 = assay: Antiproliferative activity against human SW-620 cells assessed as cell growth inhibition; type: functional; procedure, shortened: as §3
SK-MEL-2 = assay: Antiproliferative activity against human SK-MEL-2 cells assessed as cell growth inhibition; type: functional; procedure, shortened: as §3
SF-268 = assay: Antiproliferative activity against human SF-268 cells assessed as cell growth inhibition; type: functional; procedure, shortened: as §1
SF-295 = assay: Antiproliferative activity against human SF295 cells assessed as cell growth inhibition; type: functional; procedure, shortened: as §1
MCF7 [7] = assay: Antiproliferative activity against human MCF7 cells assessed as reduction in cell viability after 72 hrs by alamar blue assay; type: functional, cell-based; settings: MCF7, 72 h; procedure, shortened: as §2
Hs-578T = assay: Antiproliferative activity against human Hs-578T cells assessed as cell growth inhibition; type: functional; procedure, shortened: as §1
M14 = assay: Antiproliferative activity against human M14 cells assessed as cell growth inhibition; type: functional; procedure, shortened: as §1
PC-3 = assay: Antiproliferative activity against human PC-3 cells assessed as cell growth inhibition; type: functional; procedure, shortened: as §1
HCT-15 = assay: Antiproliferative activity against human HCT-15 cells assessed as cell growth inhibition; type: functional; procedure, shortened: as §1
A549 = assay: Antiproliferative activity against human A549 cells assessed as cell growth inhibition; type: functional; procedure, shortened: as §1
SN12C = assay: Antiproliferative activity against human SN12C cells assessed as cell growth inhibition; type: functional; procedure, shortened: as §3
UACC-62 = assay: Antiproliferative activity against human UACC-62 cells assessed as cell growth inhibition; type: functional; procedure, shortened: as §3
MOLT-4 = assay: Antiproliferative activity against human MOLT-4 cells assessed as cell growth inhibition; type: functional; procedure, shortened: as §1
TK-10 = assay: Antiproliferative activity against human TK-10 cells assessed as cell growth inhibition; type: functional; procedure, shortened: as §3
MDA-MB-468 = assay: Antiproliferative activity against human MDA-MB-468 cells assessed as cell growth inhibition; type: functional; procedure, shortened: as §1
OVCAR-8 = assay: Antiproliferative activity against human OVCAR-8 cells assessed as cell growth inhibition; type: functional; procedure, shortened: as §1
MDA-MB-231 = assay: Antiproliferative activity against human MDA-MB-231 cells assessed as cell growth inhibition; type: functional; procedure, shortened: as §1
Malme-3M = assay: Antiproliferative activity against human Malme-3M cells assessed as cell growth inhibition; type: functional; procedure, shortened: as §1
U-251 = assay: Antiproliferative activity against human U251 cells assessed as cell growth inhibition; type: functional; procedure, shortened: as §3
NCI-H522 = assay: Antiproliferative activity against human […] cells assessed as cell growth inhibition; type: functional; procedure, shortened: as §1
RPMI-8226 = assay: Antiproliferative activity against human RPMI-8226 cells assessed as cell growth inhibition; type: functional; procedure, shortened: as §1
SK-OV-3 = assay: Antiproliferative activity against human SK-OV-3 cells assessed as cell growth inhibition; type: functional; procedure, shortened: as §3
[8] = Antiproliferative activity against human NCI-H332M cells assessed as cell growth inhibition; type: functional; procedure, shortened: as §1
COLO 205 = assay: Antiproliferative activity against human COLO 205 cells assessed as cell growth inhibition; type: functional; procedure, shortened: as §1

GI50 (DU-145): 35.4 nM | GI50 (HCC 2998): 39.4 nM | GI50 (MCF7 [1]): 29.6 nM | IC50 (HT-29 [2]): 9 nM | GI50 (NCI-H23): 48.9 nM | GI50 (CCRF-CEM): 36.1 nM | GI50 (NCI-H460): 34.4 nM | GI50 (HCT-116): 32.4 nM | GI50 (HT-29 [3]): 26 nM | GI50 (SK-MEL-5): 27.1 nM | GI50 (OVCAR-5): 51.7 nM | GI50 (NCI-H226): 35 nM | GI50 (SK-MEL-28): 1370 nM | GI50 (ACHN): 44 nM | GI50 (OVCAR-4): 87.1 nM | GI50 (MDA-MB-435): 18.7 nM | t1/2 [4]: 23.5 h | GI50 (BT-549): 26.6 nM | CLH [5]: 0.98 µL/min/mg | GI50 (OVCAR-3): 28 nM | GI50 (K562): 32.1 nM | GI50 (T47D): > 100000 nM | GI50 (HL-60): 22.3 nM | GI50 (786-0): 31.4 nM | GI50 (SW-620): 41.9 nM | GI50 (SK-MEL-2): 35.4 nM | IC50 (MCF7 [7]): 17 nM | GI50 (PC-3): 40.3 nM | GI50 (HCT-15): 33.6 nM | GI50 (A549): 36.8 nM | GI50 (MOLT-4): 38.1 nM | GI50 (MDA-MB-468): 28.7 nM | GI50 (OVCAR-8): 34.4 nM | GI50 (MDA-MB-231): 45.2 nM | GI50 (U-251): 35.9 nM | GI50 (NCI-H522): 18.6 nM | GI50 (RPMI-8226): 41.3 nM | GI50 (SK-OV-3): 34.8 nM | GI50 (COLO 205): 19.4 nM
Structure (SMILES): COc1ccc([C@H]2[C@H](c3ccccc3)C(=O)N2c2cc(OC)c(OC)c(OC)c2)cc1F
GI50 (A498): 27 nM | GI50 (EKVX): 77.6 nM | GI50 (NCI/ADR-RES): 39.4 nM | GI50 (LOX IMVI): 29.6 nM | GI50 (CAKI-1): 33.2 nM | GI50 (HOP-62): 37.9 nM | GI50 (UO-31): 77.1 nM | GI50 (IGROV-1): 42.8 nM | GI50 (SR): 37.3 nM | GI50 (KM12): 33.1 nM | GI50 (HOP-92): 2840 nM | GI50 (SF-539): 23.4 nM | GI50 (SNB-75): 31.4 nM | GI50 (SNB-19): 49.9 nM | Ratio IC50 [6]: 1.88 | GI50 (SF-268): 44.3 nM | GI50 (SF-295): 29 nM | GI50 (Hs-578T): 43.4 nM | GI50 (M14): 22.6 nM | GI50 (SN12C): 56.1 nM | GI50 (UACC-62): 54.3 nM | GI50 (TK-10): 1680 nM | GI50 (Malme-3M): > 100000 nM | GI50 [8]: 68.7 nM
